{
  "source": "EPA's CvTdb concentration-time database",
  "key": {"[1]": {"tested_on": "Rat", "assay": "concentration in brain after dosing", "conditions": "864 h; dosed: Perfluorodecanoic acid; 10 mg/kg; oral; Female; Harlan Sprague Dawley"}, "[2]": {"tested_on": "Rat", "assay": "concentration in plasma after dosing", "conditions": "dosed: Perfluorodecanoic acid, 2 mg/kg, iv, Male, F344"}, "[3]": {"tested_on": "Rat", "assay": "concentration in brain after dosing", "conditions": "24 h; dosed: Perfluorodecanoic acid; 10 mg/kg; oral; Female; Harlan Sprague Dawley"}, "[4]": {"tested_on": "Rat", "assay": "concentration in plasma after dosing", "conditions": "dosed: Perfluorodecanoic acid, 2 mg/kg, oral, Male, Harlan Sprague Dawley"}, "[5]": {"tested_on": "Rat", "assay": "concentration in plasma after dosing", "conditions": "dosed: dichloroacetic acid, 40 mg/kg, oral, Female, Harlan Sprague Dawley"}, "[6]": {"tested_on": "human", "assay": "concentration in plasma after dosing; negative times count back from the end of exposure", "conditions": "dosed: trichloroethylene, 100 ppm, inhalation, duration: 4 hr, person", "how_it_was_run": "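A PubMed search, classifier screening and manual review identified published in vivo toxicokinetic studies, which together with two structured collections supplied concentration-versus-time and amount-versus-time points. Points were mostly digitised from plot screenshots with WebPlotDigitizer, otherwise copied from tables. Dose, route, subject details and medium were hand-curated from each paper, and sampling and analytical methods are those of the sources, often unreported.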"}, "[7]": {"tested_on": "Rat", "assay": "concentration in plasma after dosing", "conditions": "dosed: dichloroacetic acid, 40 mg/kg, oral, Female, Harlan Sprague Dawley", "remark": "listed apart in the source"}, "[8]": {"tested_on": "Rat", "assay": "concentration in plasma after dosing", "conditions": "dosed: dichloroacetic acid, 40 mg/kg, oral, Female, Harlan Sprague Dawley", "remark": "listed apart in the source"}, "[9]": {"tested_on": "Rat", "assay": "concentration in plasma after dosing", "conditions": "30 h; dosed: Primidone; 130 mg/kg; oral; Female; F344"}, "[10]": {"tested_on": "Rat", "assay": "concentration in plasma after dosing", "conditions": "12 h; dosed: Primidone; 30 mg/kg; oral; Female; F344"}, "[11]": {"tested_on": "Rat", "assay": "concentration in plasma after dosing", "conditions": "1 h; dosed: Wyeth-14643; 5.0 mg/kg; oral; Male; Sprague-Dawley"}, "[12]": {"tested_on": "Rat", "assay": "concentration in plasma after dosing", "conditions": "0.5 h; dosed: Wyeth-14643; 1.0 mg/kg; oral; Male; Sprague-Dawley"}, "[13]": {"tested_on": "Rat", "assay": "concentration in plasma after dosing", "conditions": "dosed: Fluorotelomer alcohol 8+2, 12 mg/kg, oral, Male, Harlan Sprague Dawley"}, "[14]": {"tested_on": "Rat", "assay": "concentration in brain after dosing", "conditions": "6 h; dosed: Fluorotelomer alcohol 8+2; 80 mg/kg; oral; Female; Harlan Sprague Dawley"}, "[15]": {"tested_on": "Rat", "assay": "concentration in liver after dosing", "conditions": "20 min; dosed: Thiodiglycolic Acid; 20 mg/kg; iv; Female; F344"}, "[16]": {"tested_on": "Rat", "assay": "concentration in liver after dosing", "conditions": "6.667 h; dosed: Thiodiglycolic Acid; 20 mg/kg; iv; Female; Harlan Sprague Dawley"}, "[17]": {"tested_on": "Rat", "assay": "concentration in thymus after dosing", "conditions": "2 h; dosed: Thiodiglycolic Acid; 20 mg/kg; iv; Male; Harlan Sprague Dawley"}, "[18]": {"tested_on": "Rat", "assay": "concentration in heart after dosing", "conditions": "2 h; dosed: Thiodiglycolic Acid; 20 mg/kg; iv; Female; Harlan Sprague Dawley"}, "[19]": {"tested_on": "Rat", "assay": "concentration in liver after dosing", "conditions": "1 h; dosed: Thiodiglycolic Acid; 20 mg/kg; iv; Female; Harlan Sprague Dawley"}, "[20]": {"tested_on": "Rat", "assay": "concentration in liver after dosing", "conditions": "10 min; dosed: Thiodiglycolic Acid; 20 mg/kg; iv; Male; F344"}, "[21]": {"tested_on": "Rat", "assay": "concentration in liver after dosing", "conditions": "10 min; dosed: Bis 2-Chloroethoxy Methane; 20 mg/kg; iv; Female; F344"}, "[22]": {"tested_on": "Rat", "assay": "concentration in plasma after dosing", "conditions": "4 h; dosed: Bis 2-Chloroethoxy Methane; 20 mg/kg; iv; Female; F344"}, "[23]": {"tested_on": "Rat", "assay": "concentration in liver after dosing", "conditions": "5 h; dosed: Bis 2-Chloroethoxy Methane; 20 mg/kg; iv; Male; F344"}, "[24]": {"tested_on": "Rat", "assay": "concentration in plasma after dosing", "conditions": "1 h; dosed: Bis 2-Chloroethoxy Methane; 20 mg/kg; iv; Female; F344"}, "[25]": {"tested_on": "Rat", "assay": "concentration in heart after dosing", "conditions": "2 h; dosed: Bis 2-Chloroethoxy Methane; 20 mg/kg; iv; Female; F344"}, "[26]": {"tested_on": "Rat", "assay": "concentration in thymus after dosing", "conditions": "5 h; dosed: Bis 2-Chloroethoxy Methane; 20 mg/kg; iv; Female; F344"}, "[27]": {"tested_on": "Rat", "assay": "concentration in plasma after dosing", "conditions": "20 min; dosed: Bis 2-Chloroethoxy Methane; 20 mg/kg; iv; Male; F344"}, "[28]": {"tested_on": "Rat", "assay": "concentration in heart after dosing", "conditions": "4 h; dosed: Bis 2-Chloroethoxy Methane; 20 mg/kg; iv; Female; F344"}, "[29]": {"tested_on": "Rat", "assay": "concentration in thymus after dosing", "conditions": "10 min; dosed: Bis 2-Chloroethoxy Methane; 20 mg/kg; iv; Female; F344"}, "[30]": {"tested_on": "Rat", "assay": "concentration in liver after dosing", "conditions": "40 min; dosed: Bis 2-Chloroethoxy Methane; 20 mg/kg; iv; Female; F344"}, "[31]": {"tested_on": "Rat", "assay": "concentration in liver after dosing", "conditions": "1 h; dosed: Bis 2-Chloroethoxy Methane; 20 mg/kg; iv; Male; F344"}, "[32]": {"tested_on": "Rat", "assay": "concentration in heart after dosing", "conditions": "6 h; dosed: Bis 2-Chloroethoxy Methane; 20 mg/kg; iv; Male; F344"}, "[33]": {"tested_on": "Rat", "assay": "concentration in plasma after dosing", "conditions": "10 h; dosed: Di-n-butyl phthalate; 50 mg/kg; oral; Male; Sprague-Dawley"}, "[34]": {"tested_on": "Rat", "assay": "concentration in plasma after dosing", "conditions": "20 h; dosed: Di-n-butyl phthalate; 200 mg/kg; oral; Male; Sprague-Dawley"}},
  "data": [
    {"smiles": "O=C(O)C(F)(F)C(F)(F)C(F)(F)C(F)(F)C(F)(F)C(F)(F)C(F)(F)C(F)(F)C(F)(F)F", "note": "[Perfluorodecanoic acid]", "values": [
      {"measurement": "concentration in brain", "setting": "[1]", "value": 1220, "unit": "ng/g"},
      {"measurement": "concentration in plasma", "setting": "[2]; 6 h", "value": 6360, "unit": "ng/mL"},
      {"measurement": "concentration in plasma", "setting": "[2]; 864 h", "value": 1550, "unit": "ng/mL"},
      {"measurement": "concentration in brain", "setting": "[3]", "value": 2560, "unit": "ng/g"},
      {"measurement": "concentration in plasma", "setting": "[4]; 2 h", "value": 4900, "unit": "ng/mL"},
      {"measurement": "concentration in plasma", "setting": "[4]; 528 h", "value": 2050, "unit": "ng/mL"},
      {"measurement": "concentration in plasma", "setting": "[4]; 3360 h", "value": 516, "unit": "ng/mL"}
    ]},
    {"smiles": "O=C(O)C(Cl)Cl", "note": "[dichloroacetic acid]", "values": [
      {"measurement": "concentration in plasma", "setting": "[5]; 10 min", "value": 3380, "unit": "ng/mL"},
      {"measurement": "concentration in plasma", "setting": "[5]; 1.5 h", "value": 3320, "unit": "ng/mL"},
      {"measurement": "concentration in plasma", "setting": "[6]; 0 h", "value": 8, "unit": "ng/mL"},
      {"measurement": "concentration in plasma", "setting": "[6]; 0.25 h", "value": 5, "unit": "ng/mL"},
      {"measurement": "concentration in plasma", "setting": "[6]; 0.5 h", "value": 5, "unit": "ng/mL"},
      {"measurement": "concentration in plasma", "setting": "[6]; 1.75 h", "value": 4, "unit": "ng/mL"},
      {"measurement": "concentration in plasma", "setting": "[6]; 4 h", "value": 5, "unit": "ng/mL"},
      {"measurement": "concentration in plasma", "setting": "[6]; 12 h", "value": 5, "unit": "ng/mL"},
      {"measurement": "concentration in plasma", "setting": "[6]; -1 h, during exposure", "value": 10, "unit": "ng/mL"},
      {"measurement": "concentration in plasma", "setting": "[6]; -2 h, during exposure", "value": 4, "unit": "ng/mL"},
      {"measurement": "concentration in plasma", "setting": "[7]; 10 min", "value": 6310, "unit": "ng/mL"},
      {"measurement": "concentration in plasma", "setting": "[7]; 1.5 h", "value": 2780, "unit": "ng/mL"},
      {"measurement": "concentration in plasma", "setting": "[8]; 2 min", "value": 704, "unit": "ng/mL"},
      {"measurement": "concentration in plasma", "setting": "[8]; 1 h", "value": 7020, "unit": "ng/mL"}
    ]},
    {"smiles": "CCC1(c2ccccc2)C(=O)NC(=O)NC1=O", "note": "[Phenobarbital]", "values": [
      {"measurement": "concentration in plasma", "setting": "[9]", "value": 2120, "unit": "ng/mL"},
      {"measurement": "concentration in plasma", "setting": "[10]", "value": 930, "unit": "ng/mL"}
    ]},
    {"smiles": "Cc1cccc(Nc2cc(Cl)nc(SCC(=O)O)n2)c1C", "values": [
      {"measurement": "concentration in plasma", "setting": "[11]", "value": 4730, "unit": "ng/mL"},
      {"measurement": "concentration in plasma", "setting": "[12]", "value": 1210, "unit": "ng/mL"}
    ]},
    {"smiles": "OCCC(F)(F)C(F)(F)C(F)(F)C(F)(F)C(F)(F)C(F)(F)C(F)(F)C(F)(F)F", "note": "[Fluorotelomer alcohol 8+2]", "values": [
      {"measurement": "concentration in plasma", "setting": "[13]; 0.25 h", "value": 183, "unit": "ng/mL"},
      {"measurement": "concentration in plasma", "setting": "[13]; 6 h", "value": 27.9, "unit": "ng/mL"},
      {"measurement": "concentration in brain", "setting": "[14]", "value": 1310, "unit": "ng/g"}
    ]},
    {"smiles": "O=C(O)CSCC(=O)O", "note": "[Thiodiglycolic Acid]", "values": [
      {"measurement": "concentration in liver", "setting": "[15]", "value": 162000, "unit": "ng/g"},
      {"measurement": "concentration in liver", "setting": "[16]", "value": 17000, "unit": "ng/g"},
      {"measurement": "concentration in thymus", "setting": "[17]", "value": 2260, "unit": "ng/g"},
      {"measurement": "concentration in heart", "setting": "[18]", "value": 1640, "unit": "ng/g"},
      {"measurement": "concentration in liver", "setting": "[19]", "value": 60100, "unit": "ng/g"},
      {"measurement": "concentration in liver", "setting": "[20]", "value": 160000, "unit": "ng/g"}
    ]},
    {"smiles": "ClCCOCOCCCl", "note": "[Bis 2-Chloroethoxy Methane]", "values": [
      {"measurement": "concentration in liver", "setting": "[21]", "value": 973, "unit": "ng/g"},
      {"measurement": "concentration in plasma", "setting": "[22]", "value": 86.2, "unit": "ng/mL"},
      {"measurement": "concentration in liver", "setting": "[23]", "value": 42.7, "unit": "ng/g"},
      {"measurement": "concentration in plasma", "setting": "[24]", "value": 900, "unit": "ng/mL"},
      {"measurement": "concentration in heart", "setting": "[25]", "value": 247, "unit": "ng/g"},
      {"measurement": "concentration in thymus", "setting": "[26]", "value": 79.1, "unit": "ng/g"},
      {"measurement": "concentration in plasma", "setting": "[27]", "value": 5580, "unit": "ng/mL"},
      {"measurement": "concentration in heart", "setting": "[28]", "value": 46.5, "unit": "ng/g"},
      {"measurement": "concentration in thymus", "setting": "[29]", "value": 50600, "unit": "ng/g"},
      {"measurement": "concentration in liver", "setting": "[30]", "value": 636, "unit": "ng/g"},
      {"measurement": "concentration in liver", "setting": "[31]", "value": 2410, "unit": "ng/g"},
      {"measurement": "concentration in heart", "setting": "[32]", "value": 19.3, "unit": "ng/g"}
    ]},
    {"smiles": "CCCCOC(=O)c1ccccc1C(=O)O", "note": "[Mono-n-butyl phthalate]", "values": [
      {"measurement": "concentration in plasma", "setting": "[33]", "value": 1170, "unit": "ng/mL"},
      {"measurement": "concentration in plasma", "setting": "[34]", "value": 1290, "unit": "ng/mL"}
    ]}
  ]
}
